Assay results collected from several papers.
Protocols differ between the studies behind these lines.
Target: Mitogen-activated protein kinase kinase kinase 11 (MAP3K11, Homo sapiens, UniProt Q16584)

Cc1nn(CC(F)(F)F)cc1Nc1nccc(NCCCNC(=O)C2CCC2)n1
remaining activity (enzyme activity; inhibitor; radiometric; 1 µM): 106%

CNC(=O)c1cc(Oc2ccc(NC(=O)Nc3ccc(Cl)c(C(F)(F)F)c3)cc2)ccn1
remaining signal (cell-free assay; 0.5 µM): 98.3%

N#Cc1ccc(Nc2ccc3[nH]c(=O)[nH]c3c2)c(Cl)c1
remaining binding (cell-free assay; competition with immobilised ligand; 1 µM): 100%

N#CCCc1ccc2c(c1)-c1[nH]c3ccc([N+](=O)[O-])cc3c1CC(=O)N2
remaining signal (cell-free assay; 0.5 µM): 18.4%

CN1CC(Oc2cnc(C#N)cc2-c2ccn3nc(NC(=O)C4CC4)cc3c2)C1
inhibition (enzyme activity; inhibitor; 1 µM): 5%

Cc1nn(CC(F)(F)F)cc1Nc1ncc(Br)c(NCc2ccc(S(N)(=O)=O)cc2)n1
remaining activity (enzyme activity; inhibitor; radiometric; 1 µM): 82%

CCOCCn1cc(C(=O)Nc2ccc(-n3nc(-c4cccnc4)cc3C(F)(F)F)cn2)ccc1=O
remaining binding (cell-free assay; competition with immobilised ligand; 1 µM): 100%

O=C(NCCCNc1nc(Nc2cccc(NC(=O)N3CCCC3)c2)ncc1Br)C1CCC1
remaining activity (enzyme activity; inhibitor; radiometric; 1 µM): -3%

CN(C)c1ncnc(-c2ccc3nc(Nc4cc(CN5CCN(C(=O)CC(F)(F)F)CC5)ccn4)[nH]c3c2)c1Cl
remaining binding (cell-free assay; competition with immobilised ligand; 1 µM): 100%

NS(=O)(=O)c1ccc(CNc2nc(Nc3cccc(CN4CCOCC4)c3)ncc2Br)cc1
remaining activity (enzyme activity; inhibitor; radiometric; 1 µM): 34%

Cn1nc(C(=O)NCc2ccc(C(=O)O)cc2)cc1-c1ccc2[nH]ccc2c1
remaining binding (cell-free assay; competition with immobilised ligand; 0.1 µM): 87%

Cc1ccc(C(=O)NCc2ccsc2)cc1C#Cc1cn(C(C)C)c2ncnc(N)c12
activity vs control (enzyme activity; inhibitor; 1 µM): 8%

COc1cc(Nc2cnc(C#N)c(O[C@H](C)CN(C)C)n2)ncc1-c1cnn(C)c1
remaining activity (enzyme activity; inhibitor; radiometric; 1 µM): 68%

O=C(NCCCNc1nc(Nc2cccc(NC(=O)N3CCCC3)c2)ncc1C1CC1)C1CCC1
remaining activity (enzyme activity; inhibitor; radiometric; 1 µM): 27%

CC(=O)N1CCC(c2ccc(C(=O)NC(=N)N)cc2C(F)(F)F)CC1
remaining binding (cell-free assay; competition with immobilised ligand; 1 µM): 100%

COc1cc2ncnc(Nc3ccc(F)c(Cl)c3)c2cc1OCCCN1CCOCC1
remaining signal (cell-free assay; 0.5 µM): 102%

CC(C)(O)c1cncc(-c2nc3ccc(F)cc3n2C2CC2)c1
remaining binding (cell-free assay; competition with immobilised ligand; 1 µM): 100%

CN1CCc2cc(Nc3ncc(C4CC4)c(NCCCNC(=O)C4CCC4)n3)ccc2C1
remaining activity (enzyme activity; inhibitor; radiometric; 1 µM): 44%
